ChEMBL document CHEMBL4622968, “Discovery of [1,2,4]triazolo[4,3-a]pyridines as potent Smoothened inhibitors targeting the Hedgehog pathway with improved antitumor activity in vivo” (Bioorg Med Chem, 2020)
pIC50, pKd: −log10 of the molar value.

Experiments:
[1] = test system: MDA-MB-468; experiment: Induction of apoptosis in human MDA-MB-468 cells assessed as late apoptotic cells at 28 uM incubated for 48 hrs by annexin-V-FITC staining based flow cytometric method (reference value: 0.99 %); assay type: functional
[2] = Acute toxicity in Kunming mouse assessed as mortality at 4552 mg/kg, ig observed for 14 days relative to control; assay type: organism-based; conditions: in vivo, po, read-out: Activity
In short: (§1)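 Kunming mice, groups of 5 female and 5 male per dose, dosed once by gavage at graded doses; mortality recorded over 14 days as dead/treated and percent. LD50 derived by improved Karber's method: LD50 = lg^-1[xm − i(ΣP − 0.5)], xm log of maximal dose, i log ratio of neighbouring doses; 95% confidence intervals given.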

[3] = test system: HeLa; experiment: Antiproliferation activity against human HeLa cells assessed as reduction in cell viability incubated for 72 hrs by MTT assay; assay type: functional, cell-based
In short: (§2)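 MTT assay. Cells were plated overnight and exposed to a range of concentrations for 72 h. MTT was then added for 4 h and absorbance read at 570 nm. Inhibition% = [(control − compound)/(control − blank)] × 100. IC50 was fitted from the curves. Mean ± S.D. of 3–5 separate experiments. RPMI 1640 + 10% FBS; MCF10A in DMEM/F12 with 5% horse serum, EGF, hydrocortisone, insulin and cholera toxin.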

[4] = test system: MDA-MB-468; experiment: Induction of cell cycle arrest in human MDA-MB-468 cells assessed as cell accumulation at G2/M phase at 14 uM incubated for 48 hrs by propidium iodide staining-based flow cytometric analysis (reference value: 26.66 %); assay type: functional
In short: (§3)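 Cells were seeded at 1.2×10^5 per well and treated for 48 h (MDA-MB-468: 14, 28, 56 μM). Cells were fixed in 75% ethanol at −20 °C overnight, stained with PI and analysed by flow cytometry. Mean ± S.D. of three independent experiments versus DMSO.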

[5] = test system: MDA-MB-468; experiment: Antiproliferation activity against human MDA-MB-468 cells assessed as reduction in cell viability incubated for 72 hr by MTT assay; assay type: functional, cell-based; conditions: MDA-MB-468, 72 h; in short: as §2
[6] = test system: T47D; experiment: Antiproliferation activity against human T47D cells assessed as reduction in cell viability incubated for 72 hr by MTT assay; assay type: functional, cell-based; in short: as §2
[7] = target: T1, Protein smoothened (Homo sapiens, UniProt Q99835); experiment: Binding affinity to recombinant human Smo receptor assessed as dissociation constant at equilibrium by SPR analysis
[8] = Toxicity in BALB/c mouse xenografted with human MDA-MB-468 cells assessed as body weight at 80 to 100 mg/kg, ig measured every day for 21 day; assay type: organism-based; conditions: in vivo, po, 504 h
In short: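 Female BALB/c nude mice, 6–8 weeks, given 1.0×10^7 MDA-MB-468 cells s.c. in right posterior flank; at 100 mm3 tumours, randomized into groups of five. Daily gavage at 80 or 100 mg/kg in saline with 0.1% Tween 80, or vehicle alone; body weight recorded daily, tumour volume every 2 days; sacrificed day 21.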

[9] = Acute toxicity in Kunming mouse assessed as mortality at 3008 mg/kg, ig observed for 14 days relative to control; assay type: organism-based; conditions: in vivo, po, read-out: Activity; in short: as §1
[10] = Acute toxicity in Kunming mouse assessed as mortality at 3453 mg/kg, ig observed for 14 days relative to control; assay type: organism-based; conditions: in vivo, po, read-out: Activity; in short: as §1
[11] = test system: MCF7; experiment: Antiproliferation activity against human MCF7 cells assessed as reduction in cell viability incubated for 72 hrs by MTT assay; assay type: functional, cell-based; conditions: MCF7, 72 h; in short: as §2
[12] = Acute toxicity in Kunming mouse assessed as mortality at 3965 mg/kg, ig observed for 14 days relative to control; assay type: organism-based; conditions: in vivo, po, read-out: Activity; in short: as §1
[13] = test system: MDA-MB-468; experiment: Induction of apoptosis in human MDA-MB-468 cells assessed as late apoptotic cells at 14 uM incubated for 48 hrs by annexin-V-FITC staining based flow cytometric method (reference value: 0.99 %); assay type: functional
[14] = test system: MDA-MB-468; experiment: Induction of cell cycle arrest in human MDA-MB-468 cells assessed as cell accumulation at G2/M phase at 28 uM incubated for 48 hrs by propidium iodide staining-based flow cytometric analysis (reference value: 26.66 %); assay type: functional; in short: as §3
[15] = Acute toxicity in Kunming mouse assessed as lethality through intragastric administration observed for 14 days; conditions: in vivo, po; in short: as §1
[16] = test system: MDA-MB-231; experiment: Antiproliferation activity against human MDA-MB-231 cells assessed as reduction in cell viability incubated for 72 hrs measured after 4 hrs by MTT assay; assay type: functional, cell-based; in short: as §2
[17] = test system: MDA-MB-468; experiment: Induction of cell cycle arrest in human MDA-MB-468 cells assessed as cell accumulation at S phase at 14 uM incubated for 48 hrs by propidium iodide staining-based flow cytometric analysis (reference value: 34.20 %); assay type: functional; in short: as §3
[18] = test system: MDA-MB-468; experiment: Induction of apoptosis in human MDA-MB-468 cells assessed as necrotic cells at 28 uM incubated for 48 hrs by annexin-V-FITC staining based flow cytometric method (reference value: 1.52 %); assay type: functional
[19] = test system: MDA-MB-468; experiment: Induction of cell cycle arrest in human MDA-MB-468 cells assessed as cell accumulation at G0/G1 phase at 56 uM incubated for 48 hrs by propidium iodide staining-based flow cytometric analysis (reference value: 38.94 %); assay type: functional; in short: as §3
[20] = test system: MDA-MB-468; experiment: Induction of cell cycle arrest in human MDA-MB-468 cells assessed as cell accumulation at G2/M phase at 56 uM incubated for 48 hrs by propidium iodide staining-based flow cytometric analysis (reference value: 26.66 %); assay type: functional; in short: as §3
[21] = test system: MDA-MB-231; experiment: Induction of cell cycle arrest in human MDA-MB-231 cells assessed as cell accumulation at G0/G1 phase incubated for 48 hrs by propidium iodide staining-based flow cytometric analysis; assay type: functional
[22] = test system: MDA-MB-468; experiment: Induction of cell cycle arrest in human MDA-MB-468 cells assessed as cell accumulation at G0/G1 phase at 28 uM incubated for 48 hrs by propidium iodide staining-based flow cytometric analysis (reference value: 38.94 %); assay type: functional; in short: as §3
[23] = test system: MDA-MB-468; experiment: Induction of apoptosis in human MDA-MB-468 cells assessed as early apoptotic cells at 56 uM incubated for 48 hrs by annexin-V-FITC staining based flow cytometric method (reference value: 2.00 %); assay type: functional
[24] = test system: MDA-MB-468; experiment: Induction of apoptosis in human MDA-MB-468 cells assessed as increase in apoptosis incubated for 48 hrs by annexin-V-FITC/PI staining based flow cytometric method; assay type: functional, cell-based
[25] = test system: MCF-10A; experiment: Cytotoxicity against human MCF10A cells assessed as cell viability incubated for 72 hrs measured by MTT assay; assay type: cell-based; in short: as §2
[26] = target: T1, Protein smoothened; experiment: Binding affinity to recombinant human Smo receptor assessed as maximum response at equilibrium by SPR analysis
In short: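 Surface plasmon resonance with recombinant Smo protein, run in PBS at a flow rate of 2 μL/s and 4 °C. Analytes were injected at 2.5, 5 and 10 μM. The chip was regenerated with 0.5% SDS:glycine-HCl pH 2.0 (1:1). ka, kd, Rmax, KA and KD came from a global fit of the sensorgrams.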

[27] = target: T1, Protein smoothened; experiment: Displacement of BODIPY-Cyclopamine from wild type Smo receptor (unknown origin) expressed in HEK293 cells incubated for 12 hrs by Hoechst 33342 based fluorescence microscopic method; assay type: cell-based
In short: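 HEK293 cells were transiently transfected in triplicate with a wild-type Smo plasmid, with expression confirmed by western blot. Cells were loaded with BODIPY-cyclopamine, then given unlabelled cyclopamine (25 μM) or test compound (1 or 25 μM) for 12 h at 37 °C. Nuclei were counterstained with Hoechst 33342. Green fluorescence was imaged by fluorescence microscopy.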

T1 sequence (Q99835 whole entry): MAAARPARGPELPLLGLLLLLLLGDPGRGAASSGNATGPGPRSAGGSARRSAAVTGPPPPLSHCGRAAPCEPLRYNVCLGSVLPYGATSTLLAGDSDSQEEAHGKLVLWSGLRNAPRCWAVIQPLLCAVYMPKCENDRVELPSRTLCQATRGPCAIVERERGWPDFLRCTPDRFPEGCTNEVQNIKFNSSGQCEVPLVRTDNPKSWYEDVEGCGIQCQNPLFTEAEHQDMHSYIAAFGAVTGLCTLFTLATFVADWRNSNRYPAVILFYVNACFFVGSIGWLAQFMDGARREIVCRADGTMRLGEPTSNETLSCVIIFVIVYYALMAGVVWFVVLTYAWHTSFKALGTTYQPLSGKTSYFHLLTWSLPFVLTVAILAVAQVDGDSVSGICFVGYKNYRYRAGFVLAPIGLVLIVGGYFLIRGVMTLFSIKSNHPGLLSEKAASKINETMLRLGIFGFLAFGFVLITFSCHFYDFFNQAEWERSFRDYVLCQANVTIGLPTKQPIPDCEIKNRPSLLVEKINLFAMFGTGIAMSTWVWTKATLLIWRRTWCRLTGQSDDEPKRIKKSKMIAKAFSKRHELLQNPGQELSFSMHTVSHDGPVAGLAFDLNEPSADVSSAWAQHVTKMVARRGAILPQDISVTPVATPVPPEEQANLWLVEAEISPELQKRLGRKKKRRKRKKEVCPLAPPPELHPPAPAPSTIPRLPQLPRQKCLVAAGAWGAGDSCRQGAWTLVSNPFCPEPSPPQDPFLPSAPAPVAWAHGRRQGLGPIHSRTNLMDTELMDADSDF

O=C(Nc1ccc(Cl)c(-c2nnc3c(Cl)cccn23)c1)c1ccc(Cl)nc1Cl
Activity [1]: 14.6%
mortality at 336 h [2]: 60%
pIC50 [3]: 4.18
Activity [4]: 86%
pIC50 [5]: 4.54
pIC50 [6]: 4.37
pKd [7]: 7.99
Activity [8]: Non-Toxic
mortality at 336 h [9]: 10%
mortality at 336 h [10]: 30%
pIC50 [11]: 4.21
mortality at 336 h [12]: 50%
Activity [13]: 7.15%
Activity [14]: 39.75%
LD50 at 336 h [15]: 3880 mg/kg
pIC50 [16]: 4.53
Activity [17]: 45%
Activity [18]: 9.86%
Activity [19]: 29%
Activity [20]: 42.57%
Activity [21]: Dose-dependent effect
Activity [22]: 29.86%
Activity [23]: 6.53%
Activity [24]: Dose-dependent effect
pIC50 [25]: < 4.00
Rmax [26]: 90.5 RU
Activity [27]: Dose-dependent effect
